Measurements pooled from the literature.
Protocols differ between the studies behind these lines.
Cell line: PC-3
Read-out: cell growth or viability

With `COc1ccc(C(=O)/C=C/c2ccc(Cl)c(Cl)c2)cc1S(N)(=O)=O` the GI50 was 1900 nM (SRB; 48 h).
The IC50 of `Cc1cc(C)cc(COc2cc3c(cc2OCc2cc(C)cc(C)c2)[C@H]2C[C@](O)(Cc4cn(Cc5cnccn5)nn4)C[C@H](C)N2CC3)c1` is reported as 480 nM (MTT).
`COc1ccc(C(=O)/C=C/c2ccc3ccccc3c2)cc1S(N)(=O)=O` has a GI50 of 1800 nM (SRB; 48 h).
`O=C(CN1C(=O)/C(=C/c2cccc(Br)c2)SC1=S)Nc1ccccc1` gave an inhibition of 27.3% (MTT; 10 µM).
For `O=C(Nc1cccc(Oc2nccc(C(F)(F)F)c2Cl)c1)C1CCCN(C(=O)c2cc(C(F)(F)F)cc(C(F)(F)F)c2)C1` (stereo not shown), the inhibition was 0% (WST-1; 100 µM).
`COc1cc2ncnc(Nc3ccc(F)c(Cl)c3)c2cc1NC(=O)N/N=C/c1cccn1CCCN1CCCC1` gave an IC50 of 1560 nM (MTT; 72 h).
The inhibition of `C=CCOc1cccc(NC(=O)C2CCCN(C(=O)c3cc(C(F)(F)F)cc(C(F)(F)F)c3)C2)c1` (stereo not shown) is reported as 0% (WST-1; 100 µM).
For `Cc1cc(C)cc(COc2cc3c(cc2OCc2cc(C)cc(C)c2)[C@H]2C[C@](O)(Cc4cn(CCc5ccc(N)cc5)nn4)C[C@H](C)N2CC3)c1`, the IC50 was 490 nM (MTT).
With `COc1cccc(/C=C2\SC(=S)N(CC(=O)Nc3ccccc3)C2=O)c1` the inhibition was 10.6% (MTT; 10 µM).
The IC50 of `O=C(N/N=C/c1cccn1CCN1CCCCC1)Nc1cc2c(Nc3ccc(F)c(Cl)c3)ncnc2cc1O[C@H]1CCOC1` is reported as 1570 nM (MTT; 72 h).
`Cc1c(OCC(F)(F)F)ccnc1COc1ccc(NC(=O)Nc2cccc(C(F)(F)F)c2)cc1` has an IC50 of over 100000 nM (MTT; 72 h).
`C=CS(=O)(=O)Nc1ccc(CCn2cc(C[C@@]3(O)C[C@@H]4c5cc(OCc6cc(C)cc(C)c6)c(OCc6cc(C)cc(C)c6)cc5CCN4[C@@H](C)C3)nn2)cc1` has an IC50 of 1730 nM (MTT).
The inhibition of `COc1cccc(NC(=O)CN2C(=O)/C(=C/c3ccccc3)SC2=S)c1` is reported as 17.8% (MTT; 10 µM).
The IC50 of `Cc1cc(C)cc(COc2cc3c(cc2OCc2cc(C)cc(C)c2)[C@H]2C[C@](O)(Cc4cn(-c5ccccc5)nn4)C[C@H](C)N2CC3)c1` is reported as 264 nM (MTT).
`O=C(N/N=C/c1cccn1CCN1CCCC1)Nc1cc2c(Nc3ccc(F)c(Cl)c3)ncnc2cc1O[C@H]1CCOC1` has an IC50 of 1900 nM (MTT; 72 h).
`CC/C(=C(\c1ccccc1)c1ccc(OCCN(C)C)cc1)c1ccccc1` gave an EC90 of 31000 nM (ATP luminescence; 72 h).
With `COc1ccccc1/C=C/C(=O)c1ccc(OC)c(S(N)(=O)=O)c1` the GI50 was 4800 nM (SRB; 48 h).
For `COc1cc2c(c(OC)c1OC)-c1ccc(OC)c(=O)cc1[C@@H](NC(C)=O)CC2`, the inhibition was 58.6% (MTT; 10 µM).
For `COc1cc2ncnc(Nc3ccc(F)c(Cl)c3)c2cc1NC(=O)N/N=C/c1cccn1CCCN1CCCCC1`, the IC50 was 1060 nM (MTT; 72 h).
`O=C(Nc1cccc(Oc2ccccc2)c1)C1CCCN(C(=O)c2cccc(-c3ccco3)c2)C1` (stereo not shown) has an inhibition of 0% (WST-1; 100 µM).
`O=C(CN1C(=O)/C(=C/c2ccc[nH]2)SC1=S)Nc1ccccc1` has an inhibition of 22.7% (MTT; 10 µM).
With `COc1ccnc(COc2ccc(NC(=O)Nc3ccc(Cl)c(C(F)(F)F)c3)cc2)c1OC` the IC50 was over 100000 nM (MTT; 72 h).
`CSc1cccc(NC(=O)C2CCCN(C(=O)c3cccc(-c4ccco4)c3)C2)c1` (stereo not shown) gave an inhibition of 0% (WST-1; 100 µM).
The GI50 of `COc1ccc(-c2ccc(-c3ccc(C(=N)N)nc3)s2)cc1` is reported as 1680 nM.
With `COc1ccc(C(=O)/C=C/c2cc3c(cc2Br)OCO3)cc1S(N)(=O)=O` the GI50 was 6800 nM (SRB; 48 h).
With `COCCCOc1ccnc(COc2ccc(NC(=O)Nc3ccc(OC)cc3)cc2)c1C` the IC50 was 47200 nM (MTT; 72 h).
The inhibition of `CSc1cccc(NC(=O)C2CCCN(C(=O)c3cc(C(F)(F)F)cc(C(F)(F)F)c3)C2)c1` (stereo not shown) is reported as 0% (WST-1; 100 µM).
`COc1cccc(NC(=O)CN2C(=O)/C(=C/C3CC3)SC2=S)c1` has an inhibition of 18.6% (MTT; 10 µM).
For `COc1ccc(C(=O)/C=C/c2cccc(Cl)c2)cc1S(N)(=O)=O`, the GI50 was 2200 nM (SRB; 48 h).
The IC50 of `COc1cc2ncnc(Nc3ccc(F)c(Cl)c3)c2cc1NC(=O)N/N=C/c1cccn1CCCN1CCOCC1` is reported as 50 nM (MTT; 72 h).
`Cc1cc(C)cc(COc2cc3c(cc2OCc2cc(C)cc(C)c2)[C@H]2C[C@](O)(Cc4cn(CC5CC5)nn4)C[C@H](C)N2CC3)c1` has an IC50 of 302 nM (MTT).
With `O=C(CN1C(=O)/C(=C/c2cccc(Cl)c2)SC1=S)Nc1ccccc1` the inhibition was 21% (MTT; 10 µM).
`O=C(N/N=C/CN1CCOCC1)Nc1cc2c(Nc3ccc(F)c(Cl)c3)ncnc2cc1O[C@H]1CCOC1` has an IC50 of 3390 nM (MTT; 72 h).
`COc1ccnc(COc2ccc(NC(=O)Nc3cccc(C(F)(F)F)c3)cc2)c1OC` has an IC50 of 75000 nM (MTT; 72 h).
The IC50 of `O=C(N/N=C/CN1CCCC1)Nc1cc2c(Nc3ccc(F)c(Cl)c3)ncnc2cc1O[C@H]1CCOC1` is reported as 3890 nM (MTT; 72 h).
`COc1ccc(C(=O)/C=C/c2cccc(Cl)c2Cl)cc1S(N)(=O)=O` gave a GI50 of 4500 nM (SRB; 48 h).
`Cc1ncsc1-c1ccc(CNC(=O)[C@@H]2C[C@@H](O)CN2C(=O)[C@@H](NC(=O)CCCCCCCCCC(=O)N2CCN(CC[C@H](NC(=O)C3(N)CCN(c4ncnc5[nH]ccc45)CC3)c3ccc(Cl)cc3)CC2)C(C)(C)C)cc1` gave a GI50 of 180 nM (72 h).
For `O=C(CN1C(=O)/C(=C/c2ccccn2)SC1=S)Nc1ccccc1`, the inhibition was 30.5% (MTT; 10 µM).
`O=C(Nc1cccc(CN2CCOCC2)c1)C1CCCN(C(=O)c2cc(C(F)(F)F)cc(C(F)(F)F)c2)C1` (stereo not shown) gave an inhibition of 0% (WST-1; 100 µM).
`COc1ccc(C(=O)/C=C/c2ccccc2Br)cc1S(N)(=O)=O` has a GI50 of 4300 nM (SRB; 48 h).
`COc1cccc(Oc2ccccc2NC(=O)CNC(=O)c2cccc3ccccc23)c1` gave a GI50 of 282 nM (SRB; 48 h).
The IC50 of `O=C(N/N=C/CN1CCCCC1)Nc1cc2c(Nc3ccc(F)c(Cl)c3)ncnc2cc1O[C@H]1CCOC1` is reported as 810 nM (MTT; 72 h).
The inhibition of `COc1cccc(NC(=O)C2CCCN(C(=O)c3cc(C(F)(F)F)cc(C(F)(F)F)c3)C2)c1` (stereo not shown) is reported as 0% (WST-1; 100 µM).
